DAT uptake mod: changed human dopamine transporter uptake under cocaine IC80. Q01959. LLC-PK1 hDAT cells, [14C]-dopamine uptake with cocaine IC80; actives deviate in either direction. B-score at 10 µM. 110,000 compounds, 1.3% hits;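 active means Z score or B-score, a plate-position-corrected score, falls beyond the plate's 99.7% confidence bounds, in either direction; inactive means both scores lie inside the 99.7% bounds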
D1 allo mod: allosteric modulators of human D1 dopamine receptor. HEK293 D1, CRE-luciferase, dopamine EC30 potentiation; actives deviate in either direction. B-score at 10 µM. 58,000 compounds, 5.9% hits;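 active means luminescence count or its row- and column-corrected plate score outside the 99.7% band of the plate's sample wells, on either side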
WNV protease inh: inhibitors of West Nile virus NS2B-NS3 protease. 65,000 compounds, 0.18% hits. WNV NS2B-NS3 protease, fluorogenic substrate Ex360/Em465; hits give low values. P06935. z-score (test concentration not listed). AID 577; in the data active means z-score below about -3
Target sequence (P06935 1371-1501 limits assumed): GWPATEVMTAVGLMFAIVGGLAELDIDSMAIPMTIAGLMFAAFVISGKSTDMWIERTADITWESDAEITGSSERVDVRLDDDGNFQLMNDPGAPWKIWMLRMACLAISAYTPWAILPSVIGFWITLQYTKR
Target sequence (P06935 1502-1679 limits assumed): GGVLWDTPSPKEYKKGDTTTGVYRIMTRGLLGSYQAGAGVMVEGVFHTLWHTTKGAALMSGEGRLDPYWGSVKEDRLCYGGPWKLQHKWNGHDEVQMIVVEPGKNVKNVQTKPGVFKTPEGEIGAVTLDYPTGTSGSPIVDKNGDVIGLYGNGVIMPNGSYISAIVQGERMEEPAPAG
AP ELISA ortho: orthogonal test for alternative complement pathway inhibitors | Human serum alternative complement pathway, LPS-coated ELISA, C3 deposition; tested in compound mixtures | inhibition, % at 5 µM | 62,000 compounds, 0.08% hits;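 active means inhibition above 30% in each of the two pooled mixtures holding the compound, so the lower value exceeds 30%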
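Medium: diluted human serum in Mg2+-EGTA GVB++. Assay system: human serum complement alternative pathway, C3 deposition onto LPS. Also added: Plate-bound LPS. Technique: Anti-C3 ELISA, OD 450 nm. Measure: percent inhibition. Incubation: 1 h at 37 °C. Dosing: 5 µM each compound, pools of ten, 50 µM per pool.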
D1 mod confirm: D1 receptor (human) allosteric modulation, confirmed | luminescence at 10 µM | 2,200 compounds, 88% hits | shares compounds with D1 allo mod | AID 642 | HEK293 D1 CRE-luciferase, dopamine EC30 potentiation; hits give high values;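 active means luminescence in either of two replicates above the same-plate mean plus 3 SD of the low-dose dopamine control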
D1 ag no DA: secondary test of D1 modulators: activity without dopamine | AID 646 | 1,900 compounds, 0.8% hits | HEK293 D1 CRE-luciferase, luminescence, no dopamine; hits give high values | luminescence at 10 µM | shares compounds with D1 allo mod; in the data active means luminescence above about 3900
Isoprot counter: isoproterenol response counter-screen activity for D1 modulators; shares compounds with D1 allo mod; HEK293 D1 CRE-luciferase, isoproterenol EC30 counter-screen; hits give high values; luminescence at 10 µM; 2,200 compounds, 63% hits;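 active means luminescence in either replicate above plate mean of wells with a partly effective reference agonist dose plus 3 SD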;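 further: isoproterenol raises cAMP through native beta-adrenoceptor Gs so signal bypasses D1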
Of the large screens only hits and unclear results are named; the others gave an inactive call (follow-up assays come after a bar, where shown). This excerpt belongs to a sample that is enriched for hits.

COc1cc2c(cc1OC)C(C)N(C(=O)C1COc3ccccc3O1)CC2 (stereo unspecified)	D1 allo mod 7.3 | D1 mod confirm 19292 | D1 ag no DA inactive | Isoprot counter 5644
Cn1c(=O)c2c(-c3ccccc3)n(-c3ccccc3O)cc2n(C)c1=O	none
C=CCNc1nc2ccccc2nc1NS(=O)(=O)c1cccs1	D1 allo mod 6.9 | D1 mod confirm 11704 | Isoprot counter 2836
COc1ccc2cc3cc(C(=O)NCC4COc5ccccc5O4)oc3nc2c1 (stereo unspecified)	none
O=c1[nH]c2cc3c(cc2cc1CN(Cc1nnnn1CC1CCCO1)C1CCCCC1)OCO3 (stereo unspecified)	none (no result: DAT uptake mod, D1 allo mod)
CCCc1nc(SCC(=O)N2CCN(c3ccccc3)CC2)c2c(=O)n(C)c(=O)n(C)c2n1	none
COC(=O)c1cc(Cc2ccc(N)c(C(=O)OC)c2)ccc1N	D1 allo mod 3 | D1 mod confirm 7532 | Isoprot counter 2772
C=CCn1c2ccccc2c2nnc(SCC(=O)OCN3C(=O)c4ccccc4C3=O)nc21	none (no result: D1 allo mod, WNV protease inh, AP ELISA ortho)
CC(C)(C)OC(=O)N1CC=C2C(C#N)=C(N)C(C#N)(C#N)[C@H](c3cccnc3)[C@H]2C1	none
CCCn1nc(NC(=O)c2ccncc2)c2cc3ccccc3nc21	D1 allo mod 8.4 | D1 mod confirm 12660 | Isoprot counter 2876
Cc1ccccc1NC(=O)c1ocnc1C	none
Cc1cc2cc(CN(CCN3CCOCC3)C(=O)Nc3ccccc3F)c(=O)[nH]c2cc1C	D1 allo mod 2.7 | D1 mod confirm 5960 | D1 ag no DA inactive | Isoprot counter inactive
Clc1ccc(-n2nnnc2-c2ccccc2)cc1	D1 allo mod 3.5 | D1 mod confirm 8784 | D1 ag no DA inactive | Isoprot counter inactive
COc1ccc(Cn2c(CCCO)nc3ccccc32)cc1OC	D1 allo mod 14 | D1 mod confirm 15968 | D1 ag no DA inactive | Isoprot counter 6660
COC(=O)C1=C(C)NC(C)=C(C(=O)OC)C1C(=O)OCC(=O)N1c2ccccc2CC1C (stereo unspecified)	none (no result: D1 allo mod, WNV protease inh, AP ELISA ortho)
CCN1CCN(c2ncnc3c2sc2nc(N4CCOCC4)c4c(c23)CCC4)CC1	none (no result: DAT uptake mod, D1 allo mod)
NS(=O)(=O)c1cccnc1Nc1c(Cl)cccc1Cl	none (no result: D1 allo mod, WNV protease inh, AP ELISA ortho)
COc1ccccc1-n1c(SCC(=O)N2CCc3ccccc32)nc2c(c1=O)SCC2	none (no result: D1 allo mod, WNV protease inh, AP ELISA ortho)
Cc1ccccc1-n1c(C)nnc1SCC(=O)N1CC(=O)Nc2ccccc21	none (no result: D1 allo mod)
COc1ccc(-c2c(C)n([O-])c3c([n+]2=O)CCC3)cc1OC	D1 allo mod 2.3 | D1 mod confirm inactive | D1 ag no DA inactive | Isoprot counter inactive
CCOC(=O)c1c(C)c(C(=O)NCc2ccccc2OC)c(C)n1C	D1 allo mod 3.6 | D1 mod confirm 7232 | D1 ag no DA inactive | Isoprot counter inactive
Cc1cc(-c2ccc(F)cc2)nc2cc(C(N)=O)nn12	D1 allo mod 10 | D1 mod confirm 15420 | D1 ag no DA inactive | Isoprot counter 4380
CC[C@]1(O)CC2CN(CCc3c([nH]c4ccccc34)[C@@](C(=O)OC)(c3cc4c(cc3OC)N(C)[C@H]3[C@@](O)(C(N)=O)[C@H](O)[C@]5(CC)C=CCN6CC[C@]43[C@@H]65)C2)C1 (stereo partly specified)	none (no result: D1 allo mod, WNV protease inh, AP ELISA ortho)
O=C(CCSc1ccccc1)N1CCOCC1	none
CCOc1ccc(CCNS(=O)(=O)c2cccc3nsnc23)cc1OCC	D1 allo mod 19 | D1 mod confirm 19296 | D1 ag no DA inactive | Isoprot counter 4780
COc1ccc(-c2nc(CSCC(=O)N3CCc4ccccc4C3)c(C)o2)cc1OC	DAT uptake mod 1.9, D1 allo mod 7.8 | D1 mod confirm inactive | D1 ag no DA inactive | Isoprot counter 3652
Nc1c(C(=O)OCC2CCCO2)c2nc3ccccc3nc2n1-c1ccc2c(c1)OCCO2 (stereo unspecified)	D1 allo mod 5.1 | D1 mod confirm inactive | Isoprot counter inactive
CN1CCN(S(=O)(=O)c2ccc(NC(=O)c3cccs3)cc2)CC1	none
CCOC(=O)c1cc2cc(F)ccc2nc1C	D1 allo mod 10 | D1 mod confirm 12456 | D1 ag no DA inactive | Isoprot counter 4064
CCOc1ccc(NC(=O)c2cc3c(=O)n(C)c4ccccc4c3n2C)cc1	none (no result: D1 allo mod, WNV protease inh, AP ELISA ortho)
Cc1csc(NC(=O)CSc2nnc(Cn3c(=O)sc4ccccc43)n2-c2ccccc2)n1	none
O=C(Nc1ccc(Cl)cc1C(=O)Nc1ccncc1)c1ccco1	D1 allo mod 8.7 | D1 mod confirm 11616 | Isoprot counter 2860
Oc1cccc(-c2nc3ccc4ccccc4c3c3c2CCC3)c1	none (no result: D1 allo mod, WNV protease inh, AP ELISA ortho)
Cc1cc(N2CCC(C(=O)NC3CC3)CC2)nc(-c2ccccc2)n1	none
CSc1nc(C)cc(-c2cc(C(=O)Nc3ccccc3)on2)n1	none (no result: D1 allo mod, WNV protease inh, AP ELISA ortho)
COC(=O)c1sc(NC(=O)CSc2nc3cccnc3n2C2CCCCC2)nc1C	D1 allo mod 9.5 | D1 mod confirm 10416 | D1 ag no DA inactive | Isoprot counter 3916
O=C1CC(=C2c3ccccc3-c3ccccc32)C(=O)N1CCCCN1CCN(c2ccccc2)CC1	none (no result: D1 allo mod, WNV protease inh, AP ELISA ortho)
Cc1c(O)cc2c(c1O)C(=O)CC(c1ccccc1)O2 (stereo unspecified)	none (no result: D1 allo mod, WNV protease inh, AP ELISA ortho)
CCNc1nc(NCC)nc(OCCOC(=O)c2ccccc2)n1	D1 allo mod 6.9 | D1 mod confirm 16012 | D1 ag no DA inactive | Isoprot counter 3588
CC(C)Oc1ccc2c3c(c(=O)oc2c1)CCC3	D1 allo mod 5.8 | D1 mod confirm 11556 | D1 ag no DA inactive | Isoprot counter 3192
Cc1ccc(S(=O)(=O)NCC2CCC(C(=O)NCCCN3CCOCC3)CC2)cc1 (stereo unspecified)	none
COc1cc([N+](=O)[O-])ccc1NC(=O)C[n+]1ccccc1C	none (no result: D1 allo mod, WNV protease inh, AP ELISA ortho)
CCOc1ccc(OCC)c(NC(=O)CN2CCN(C(=O)c3ccco3)CC2)c1	D1 allo mod 26 | D1 mod confirm inactive | D1 ag no DA inactive | Isoprot counter inactive
COc1ccc(-n2nc(C(=O)NCC(=O)NCc3ccco3)c3ccccc3c2=O)cc1	none
COc1ccc(CNc2oc(-c3ccccc3)nc2C#N)cc1	D1 allo mod 10 | D1 mod confirm 18596 | D1 ag no DA inactive | Isoprot counter 5400
CCCn1c(SCC(=O)Nc2ccccc2-c2ccccc2)nnc1-c1ccoc1C	none
Cc1ccc(S(=O)(=O)CCC(=O)NCc2ccco2)cc1	none (no result: D1 allo mod, WNV protease inh, AP ELISA ortho)
CCOC(=O)C1=C(C)N(CCCC(=O)O)C(=O)NC1c1cccs1 (stereo unspecified)	none (no result: D1 allo mod, WNV protease inh, AP ELISA ortho)
S=C(NCC1CCCO1)n1nnc2ccccc21 (stereo unspecified)	none
N#Cc1cc2ccccc2nc1SCc1ccccn1	D1 allo mod 4.4 | D1 mod confirm 8624 | Isoprot counter 3144
CCC1Oc2ccc(C)cc2N(CC(=O)NCCN2C(C)CCCC2C)C1=O (stereo unspecified)	D1 allo mod 5 | D1 mod confirm inactive | D1 ag no DA inactive | Isoprot counter inactive
